An excerpt weighted towards active compounds, which were near 2% of everything screened.
Beta2AR agonist = beta2AR agonists driving receptor internalization, primary screen, cell-based, FAP fluorogen, flow cytometry; Beta-2 adrenergic receptor (Homo sapiens), P07550; Am2.2-beta2AR cells; response, % (test concentration not listed); 340,000 compounds, 0.43% hits; AID 504454, 2011;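 active = response above a set limit, near 3 SD of response in nonfluorescent compounds, cut at about 42% in these data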
Target sequence (P07550 whole entry, looked up): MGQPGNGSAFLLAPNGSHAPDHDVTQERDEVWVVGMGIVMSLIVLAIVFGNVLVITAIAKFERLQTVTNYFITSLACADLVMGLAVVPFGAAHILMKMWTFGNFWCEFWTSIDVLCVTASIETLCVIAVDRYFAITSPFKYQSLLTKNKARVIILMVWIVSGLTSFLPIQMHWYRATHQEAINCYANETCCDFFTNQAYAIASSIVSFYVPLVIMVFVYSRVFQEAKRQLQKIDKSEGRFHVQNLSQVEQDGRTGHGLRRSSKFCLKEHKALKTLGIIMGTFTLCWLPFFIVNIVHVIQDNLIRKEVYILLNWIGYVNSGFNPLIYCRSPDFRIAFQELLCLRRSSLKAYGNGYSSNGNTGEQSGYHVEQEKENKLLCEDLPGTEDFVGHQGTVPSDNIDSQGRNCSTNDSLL
NTR1 ag = agonists of human NTR1, primary screen, imaging, U2OS cells, beta-arrestin-GFP, high content. Neurotensin receptor type 1 (Homo sapiens), P30989. NTR1-U2OS beta-arrestin-GFP spot imaging, agonist mode. activation, % at 20 µM. 330,000 compounds, 0.17% hits. AID 493036, 2011;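 active = activation at or above 40% of the spot to cytoplasm intensity ratio, with at least 20 cells analyzed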;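 also: 0% = DMSO without peptide and 100% = 100 nM NTR1 peptide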
Target sequence (P30989 whole entry, looked up): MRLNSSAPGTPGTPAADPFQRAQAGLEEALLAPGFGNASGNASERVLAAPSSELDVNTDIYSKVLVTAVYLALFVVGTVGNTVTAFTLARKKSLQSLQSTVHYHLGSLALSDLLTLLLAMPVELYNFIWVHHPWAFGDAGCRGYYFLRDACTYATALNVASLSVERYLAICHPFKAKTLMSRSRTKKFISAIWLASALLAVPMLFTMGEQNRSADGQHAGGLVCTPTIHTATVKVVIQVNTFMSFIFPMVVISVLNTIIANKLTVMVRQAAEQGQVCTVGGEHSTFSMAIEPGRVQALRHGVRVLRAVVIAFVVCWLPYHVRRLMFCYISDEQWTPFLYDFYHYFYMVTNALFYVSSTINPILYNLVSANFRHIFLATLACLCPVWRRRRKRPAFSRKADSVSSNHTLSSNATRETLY
Lipid droplet = inhibitors of hepatocyte lipid droplet formation, primary screen, imaging, high-throughput imaging, BODIPY stain; 240,000 compounds, 0.4% hits; AID 1656, 2009; AML12 mouse hepatocytes, oleate lipid droplets; inhibition, % at 6.5 µM;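 active = lipid droplet intensity inhibited by at least 50%, with more than 500 cells counted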
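System: AML12 hepatocytes (mouse). Probe or stimulus: oleic acid at 100 µM to induce lipid droplet formation. Times: overnight treatment with compound plus oleate. Detection: Image-based BODIPY and DAPI two-channel analysis. Evaluation: percent inhibition of filter-corrected integrated lipid droplet intensity per well.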
GRK2 inh = compounds blocking aptamer binding on GRK2 – biochemical, human GRK2, bead flow cytometry, HTS, primary screen; inhibition of aptamer binding, % at 10 µM; Beta-adrenergic receptor kinase 1 (Homo sapiens), P25098; 330,000 compounds, 0.59% hits; FAM-aptamer displacement from GRK2;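 active = inhibition of aptamer binding above 40%, roughly 3 SD of noise, on plates passing a quality check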;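 also: median bead fluorescence of bound FAM aptamer so fluorescent compounds give negative values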
Arrestin-AP2 inh = inhibitors of beta-arrestin/AP2 binding, primary screen, biochemical, GPCR trafficking, flow cytometry | beta-arrestin 1 C-terminal peptide binding to AP2 beta2-adaptin appendage (human) | FITC-arrestin peptide / GST-AP2 beads; AP2 beta2 appendage carries R879A mutation | inhibition, % at 10 µM | 340,000 compounds, 0.31% hits;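 active = inhibition above a set limit, near 3 SD of compounds lacking own fluorescence, cut at about 54% in these data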;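 also: plate controls were DMSO wells for no effect and 5 µM unlabelled arrestin peptide for full effect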
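system = GST-tagged AP2 beta2-adaptin appendage (R879A) on 4 µm glutathione beads | reagent = FITC-labelled arrestin peptide probe, 50 nM final | schedule = compound with beads 12 min RT, then probe 1 h RT | signal = HyperCyt-sampled flow cytometry, FL1 channel, ex 488/em 535 nm | read-out = percent response from loss of bead-bound FITC fluorescence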
H9c2 TAG inh = inhibitors of triacylglycerol accumulation, primary screen, cell-based, uHTS, fluorescence, H9c2. H9c2 cells, Nile Red lipid (TAG) fluorescence; cells loaded with 200 µM oleic acid. inhibition, % at 12.5 µM. 230,000 compounds, 0.66% hits. AID 651582, 2012;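 active = pattern-corrected inhibition of lipid staining of at least 50% with the nuclear-stain viability signal not falling by more than 50%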;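 also: 0% = DMSO wells and 100% = triacsin C control wells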
GRK2 inh confirm = GRK2 aptamer-displacing inhibitors, retest, confirmation, biochemical, cherry pick 1, bead flow cytometry | 2,000 compounds, 4% hits | shares compounds with GRK2 inh | aptamer displacement, % at 10 µM | bead-bound GRK2, FAM-aptamer displacement;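 active = aptamer displacement above 40%, near three times the noise of non-fluorescent compounds, on plates passing quality checks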;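 also: negative values mostly reflect intrinsic compound fluorescence rather than true enhancement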
Aptamer quench 1 = counter-screen for GRK2 aptamer inhibitors: fluorescent aptamer quenchers. shares compounds with GRK2 inh. Fluorescent RNA aptamer beads, quenching, flow cytometry; active compounds read high. fluorescence change (kMESF span), kMESF (concentration not given with the values). 110 tested, under 10 active;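 active = compounds whose bead fluorescence drops by more than 37 kMESF across the dose range, marking them as dye quenchers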
Aptamer quench SP = counter-screen for GRK2 aptamer inhibitors: fluorescent aptamer quenchers. AID 504580. fluorescence response (% of DMSO), % at 10 µM. shares compounds with GRK2 inh. 2,000 tested, under 10 active. Carboxyfluorescein RNA aptamer on beads, flow cytometry quenching; active compounds read low;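 active = compounds that quench the bead-bound fluorescent RNA probe, cutting fluorescence to under half of the solvent control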;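 also: counterscreen run without GRK2 so only probe quenching by compound is measured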
GRK2 confirm 2 = GRK2 aptamer-displacing inhibitors, hit retest, confirmation, biochemical, cherry pick 2, bead flow cytometry; 360 tested, under 10 active; inhibition of aptamer binding, % at 10 µM; AID 504782, 2011; shares compounds with GRK2 inh; bead-bound GRK2, FAM-aptamer displacement;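 active = inhibition of aptamer binding above 40%, about triple the noise seen with nonglowing compounds, on plates passing quality control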;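 also: negative values mostly come from compounds that fluoresce themselves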
FAM quench SP = quenches fluorescent RNA aptamer, GRK2 hit artifact | AID 588494 | 360 tested, under 10 active | fluorescence response vs DMSO, % at 10 µM | carboxyfluorescein RNA aptamer beads, flow cytometry quenching; active compounds read low | shares compounds with GRK2 inh;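 active = response vs DMSO under 50%, meaning signal dropped by over half, treated as fluorescence quencher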;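 also: labelled aptamer on streptavidin beads without GRK2 as a quench counter-screen; 100% = bead fluorescence of DMSO wells and lower means quenching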
FAM quench DR = quenchers of FAM-labeled RNA aptamer fluorescence, dose response, artefact control for GRK2 aptamer binding project, biochemical, powder set 1, flow cytometry | fluorescence ratio to DMSO, % at 11.1 µM | shares compounds with GRK2 inh | Bead-bound FAM RNA aptamer fluorescence quenching; active compounds read low | 35 tested, under 10 active | AID 588496, 2011;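 active = compounds that dim the fluorescent label, raw bead signal shifting by over 33 units between lowest and highest dose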
* = called active by the depositor; · = not tested or not shown.

SMILES | Beta2AR agonist | NTR1 ag | Lipid droplet | GRK2 inh | Arrestin-AP2 inh | H9c2 TAG inh | GRK2 inh confirm | Aptamer quench SP | others
C=C(C)C(=O)Nc1cccc(C2=NOC3(C2)C[C@@H](C(N)=O)N(C(=O)c2cc([N+](=O)[O-])cc([N+](=O)[O-])c2)C3)c1 (some centres not stated) | -6.8 | -2.9 | 2.6 | 79.0* | 0.1 | -3.0 | 57.1* | 97.2 | Aptamer quench 1=8.5
O=C(NCC(O)c1ccccc1)c1cccs1 (configuration not stated) | -4.5 | 0.0 | 1.5 | 2.0 | -2.8 | · | · | ·
Cc1ccc(OCC(=O)Nc2ccc3c(c2)OCCO3)cc1C | -0.8 | 1.5 | 15.3 | 0.0 | -0.4 | -6.6 | · | ·
CSCC[C@H](NC(=O)COc1ccc(Cl)cc1)c1nc2ccccc2[nH]1 | -6.4 | 0.6 | -31.0 | 98.0* | 2.5 | -15.1 | 0.8 | 93.8
CC1CC(C)(C)NC(=S)N1CCCC(=O)Nc1ccc(F)cc1 (configuration not stated) | 2.5 | 0.2 | -6.0 | 0.0 | 14.7 | 40.5 | · | ·
Cc1onc(-c2c(Cl)cccc2Cl)c1C(=O)Nc1ccc(C(N)=O)cc1 | 4.8 | -2.5 | -7.4 | 4.0 | -1.4 | · | · | ·
COc1ccc(CN2CCCC(C(=O)c3ccc4c(c3)OCO4)C2)c(F)c1 (configuration not stated) | -2.1 | 2.3 | -15.0 | 0.0 | -11.4 | · | · | ·
CC(C)NC(=S)NC(c1ccccc1)(c1ccccc1)c1ccccc1 | 9.9 | 2.6 | 16.7 | 0.0 | 20.1 | · | · | ·
COc1ccc(S(=O)(=O)N2CCC3(CC2)OCCO3)cc1 | 4.8 | -0.1 | 14.5 | 0.0 | -1.1 | -8.3 | · | ·
COc1cc(OC)c2ccc(=O)oc2c1C(CCN1CCCC1)c1ccc(N(C)C)cc1 (configuration not stated) | -4.5 | -3.5 | -6.2 | 0.0 | 2.9 | -15.8 | · | ·
O=C(Nc1ccc(F)cc1)c1cc2cc(Cl)ccc2[nH]1 | 0.1 | 0.7 | · | 58.0* | 46.4 | · | · | · | GRK2 confirm 2=-24.6;FAM quench SP=100.0
Cc1cccc(NC(=O)c2csnn2)n1 | -12.9 | 6.2 | 3.7 | 34.0 | 27.5 | 15.2 | -3.2 | 98.4
O=C(c1ccc(CSc2nc3ccncc3[nH]2)cc1)N1CCCCCC1 | -9.5 | 2.3 | 1.1 | 68.0* | -13.6 | -16.3 | -0.3 | 94.0
COc1cc2c(cc1OC)C(=O)N1[C@H]3c4cc(Cl)ccc4OC[C@@H]3[C@H](c3ccccc3)[C@]1(C)C(=O)N2 | 7.6 | 0.5 | · | · | 26.8 | · | · | ·
CSCCC(NC(=O)c1ccco1)C(=O)NCC(c1ccccc1)N(C)C (configuration not stated) | 1.1 | -1.0 | · | 10.0 | 5.1 | 2.7 | · | ·
COc1ccccc1NC(=O)c1cc2c(CO)cnc(C)c2oc1=Nc1ccccc1 | 7.2 | 19.7 | 10.3 | 0.0 | 33.4 | · | · | ·
Oc1cccc(C(O)CNCc2ccc(-c3ccccc3)cc2)c1 (configuration not stated) | 28.5 | 3.4 | -6.9 | 0.0 | 5.8 | 4.8 | · | ·
CCc1nc2ccc(C(=O)NCC3CCCCC3)cn2c1N(C)C(=O)c1cccc(OC)c1 | · | · | · | · | · | 0.3 | · | ·
COc1ccc(-c2c(C#Cc3ccsc3)c3cc(-c4ccc(OC)c(F)c4)ccc3n2C)cc1 | -3.3 | -2.4 | · | 2.0 | -1.7 | · | · | ·
CN(Cc1c(F)cccc1Cl)C(=O)CCc1c[nH]c2ccccc12 | 3.3 | 1.2 | -28.3 | 0.0 | 4.1 | · | · | ·
CCN(Cc1ccccc1)S(=O)(=O)c1ccc2c(c1)NC(=O)CS2 | -2.3 | 1.8 | -0.5 | 0.0 | -3.1 | · | · | ·
O=C(N/N=C/c1ccc(Br)s1)c1ccc([N+](=O)[O-])cc1 | -0.6 | 2.8 | 2.5 | 78.0* | -2.3 | 37.6 | -26.4 | 99.5
Cc1ccc(NC(=O)Cc2c(O)c3ccccc3[nH]c2=O)c(C)c1 | 0.2 | 2.4 | 8.8 | 2.0 | 8.5 | -1.9 | · | ·
COCCN(C(=O)CN1CCc2ccccc21)c1c(N)n(Cc2ccccc2)c(=O)[nH]c1=O | 11.5 | 1.2 | · | 0.0 | 1.6 | -7.9 | · | ·
CC(CS(=O)(=O)c1ccc2c(c1)NC(=O)CS2)C(=O)NCc1ccccc1Cl (configuration not stated) | -8.2 | 0.7 | -8.3 | 99.0* | -2.4 | · | 78.4* | 94.5 | Aptamer quench 1=-3.2;FAM quench DR=97.0
SMILES | Beta2AR agonist | NTR1 ag | Lipid droplet | GRK2 inh | Arrestin-AP2 inh | H9c2 TAG inh | GRK2 inh confirm | Aptamer quench SP | others
COc1ccc(NC(=S)NNc2ccc(S(=O)(=O)Nc3ccccc3C(=O)O)cc2[N+](=O)[O-])cc1 | 4.2 | -1.0 | 6.6 | 48.0* | 39.6 | -4.1 | 4.3 | 99.0
COc1ccc(-n2nc(C(=O)NCC(=O)NC(C)C)c3ccccc3c2=O)cc1Cl | 0.6 | 0.9 | 1.7 | 1.0 | 32.1 | · | · | ·
Cc1ccc(S(=O)(=O)CCC(=O)Nc2cccc(S(=O)(=O)N3CCCCCC3)c2)cc1 | -3.6 | 1.6 | · | 3.0 | 7.4 | -7.1 | · | ·
CCC(C)NC(=O)CNC(=O)c1nn(-c2ccc(OC)cc2)c(=O)c2ccccc12 (configuration not stated) | -4.5 | -1.0 | · | 44.0* | -4.0 | · | -1.6 | 93.0
CSc1ccc(C=O)cc1 | -0.4 | 0.8 | · | 73.0* | 11.2 | · | -14.0 | 92.6
CCOC(=O)c1ccc(Oc2nc(N(C)C)nc(N(C)C)n2)cc1 | -15.2 | 1.0 | -13.5 | 4.0 | 4.5 | 9.7 | · | ·
O=C(CN1C(=O)COc2ccc(S(=O)(=O)N3CCOCC3)cc21)Nc1cccc(Cl)c1 | 0.6 | 1.1 | 0.8 | 66.0* | 2.5 | · | -5.1 | 100.6
Cc1ccc(NC(=O)Cn2c(O)c(N=NC(N)=S)c3ccccc32)cc1 | -8.3 | 19.0 | -6.6 | 1.0 | 34.9 | · | · | ·
O=C1NC(=S)S/C1=C\c1ccc(SCc2ccccc2)o1 | 5.1 | · | -2.5 | 46.0* | 30.7 | · | 20.7 | 96.6

Screening results (PubChem BioAssay)
